In ChEMBL document CHEMBL4020841, “Structure Guided Lead Generation toward Nonchiral M. tuberculosis Thymidylate Kinase Inhibitors” (J Med Chem, 2018):
Calls of active or inactive are those of the source. The rule behind the calls is not given here.

tested on: not listed separately; test: Inhibition of Mycobacterium tuberculosis TMPK expressed in Escherichia coli BLi5 using dTMP as substrate in presence of ATP by spectrophotometric based LDH/PK/nucleoside diphosphate kinase enzyme coupled assay
In short: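 Wild-type enzyme from pHL50 in E. coli BLi5, purified by Blue-Sepharose then gel filtration. IC50 fit to four-parameter logistic of % inhibition.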

SMILES	IC50 [µM]
Cc1cn(C2CCN(Cc3cccc(Oc4ccccc4)c3)CC2)c(=O)[nH]c1=O	6.1
Cc1cn(C2CN(Cc3cccc(Oc4ccccc4)c3)C2)c(=O)[nH]c1=O	944
Cc1cn(C2CCN(Cc3ccc(C(=O)O)cc3)CC2)c(=O)[nH]c1=O	141
Cc1cn(C2CN(Cc3ccc(Oc4ccccc4)cc3)C2)c(=O)[nH]c1=O	832
Cc1cn(C2CCN(C(=O)c3ccc(Oc4ccccc4)cc3)CC2)c(=O)[nH]c1=O	353
Cc1cn(C2CCN(Cc3cncc4ccccc34)CC2)c(=O)[nH]c1=O	25
Cc1cccc(CN2CCC(n3cc(C)c(=O)[nH]c3=O)CC2)c1	72
Cc1cn(C2CCN(Cc3cc4ccccc4cn3)CC2)c(=O)[nH]c1=O	26
Cc1cn(C2CCN(Cc3cc4ccccc4o3)CC2)c(=O)[nH]c1=O	23
Cc1cn(C2CCN(Cc3ccncc3)CC2)c(=O)[nH]c1=O	49
Cc1ccc(CN2CCC(n3cc(C)c(=O)[nH]c3=O)CC2)cc1	168
Cc1cn(C2CCN(CCc3cccc(Oc4ccccc4)c3)CC2)c(=O)[nH]c1=O	11
Cc1cn(C2CCN(Cc3ccccn3)CC2)c(=O)[nH]c1=O	96
Cc1cn(C2CN(CCCc3cccc(Oc4ccccc4)c3)C2)c(=O)[nH]c1=O	1140
Cc1cn(C2CCN(Cc3ccc(C#N)cc3)CC2)c(=O)[nH]c1=O	35
Cc1cn(C2CCN(Cc3cc(Oc4ccccc4)c4ccc(Cl)cc4n3)CC2)c(=O)[nH]c1=O	1.8
Cc1cn(C2CCN(Cc3ccc(Oc4ccccc4)cc3)CC2)c(=O)[nH]c1=O	29

SMILES	IC50 [µM]
Cc1cn(C2CCN(Cc3ccccc3)CC2)c(=O)[nH]c1=O	138
Cc1cn(C2CCN(Cc3cccc4ccccc34)CC2)c(=O)[nH]c1=O	38
Cc1cn(C2CCN(Cc3cnc4ccccc4c3)CC2)c(=O)[nH]c1=O	17
Cc1cn(C2CN(CCc3cccc(Oc4ccccc4)c3)C2)c(=O)[nH]c1=O	1910
Cc1cn(CC2CCN(Cc3ccc(Oc4ccccc4)cc3)CC2)c(=O)[nH]c1=O	> 2000
Cc1cn(C2CCN(Cc3ccnc4ccccc34)CC2)c(=O)[nH]c1=O	25
Cc1cn(C2CCN(Cc3cccc(C(=O)O)n3)CC2)c(=O)[nH]c1=O	143
Cc1cn(C2CCN(Cc3ccc4ccccc4c3)CC2)c(=O)[nH]c1=O	20
Cc1cn(C2CCN(Cc3ccc(Cl)cc3)CC2)c(=O)[nH]c1=O	40
Cc1cn(C2CCN(CC3CCCCC3)CC2)c(=O)[nH]c1=O	1120
Cc1cn(C2CCN(Cc3ccoc3)CC2)c(=O)[nH]c1=O	254
Cc1cn(C2CCN(Cc3nccc4ccccc34)CC2)c(=O)[nH]c1=O	27
Cc1cn(C2CCN(Cc3cccnc3)CC2)c(=O)[nH]c1=O	75
Cc1cn(C2CCN(Cc3ccc(N(C)C)cc3)CC2)c(=O)[nH]c1=O	328
COc1ccc(CN2CCC(n3cc(C)c(=O)[nH]c3=O)CC2)cc1	113
Cc1cn(C2CCN(Cc3ccco3)CC2)c(=O)[nH]c1=O	114
Cc1cn(C2CCN(C(=O)c3cccc(Oc4ccccc4)c3)CC2)c(=O)[nH]c1=O	235

tested on: Mycobacterium tuberculosis; test: Inhibition of Mycobacterium tuberculosis TMPK expressed in Escherichia coli BLi5 at 0.8 mM using dTMP as substrate in presence of ATP by spectrophotometric based LDH/PK/nucleoside diphosphate kinase enzyme coupled assay

SMILES	inhibition
Cc1cn(CC2CCN(Cc3cccc(Oc4ccccc4)c3)CC2)c(=O)[nH]c1=O	inactive
